Assay results taken from ChEMBL document CHEMBL3525994, “Lysosomal sequestration (trapping) of lipophilic amine (cationic amphiphilic) drugs in immortalized human hepatocytes (Fa2N-4 cells)” (Drug Metab Dispos, 2013).

Experiments:
[1] = Drug uptake in lysosomes of human Fa2N-4 cells assessed as inhibition of LysoTracker Red fluorescence after 30 mins; format: ADME, cell-based, Lysosome; settings: Fa2N-4, 0.5 h
[2] = Drug uptake in lysosomes of human Fa2N-4 cells assessed as inhibition of LysoTracker Red fluorescence at 500 uM after 30 mins relative to control; format: cell-based, Lysosome; settings: Fa2N-4 cells (lysosomes), probe LysoTracker Red
Outline: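 Fa2N-4 cells at 50,000/well on collagen, rinsed with PBS. Drug (methanol stock diluted in supplemented modified Chee's medium; final 1–500 μM) with LysoTracker Red 50 nM final, 30 min, 37°C, triplicate. Cells PBS-rinsed and solubilised in acetonitrile. Fluorescence read at ex 530/em 590 nm. Medium kept for LDH release.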

[3] = Drug uptake in lysosomes of human Fa2N-4 cells assessed as cellular partitioning measured per 10^6 cells at 1 uM after 5 mins by LC-MS analysis; format: ADME, cell-based, Lysosome; settings: fa2n-4, 5 min
Outline: (§1)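 Fa2N-4 cells, plated at 50,000/well on collagen in MFE with 10% newborn calf serum, switched to serum-free medium after attachment and used 36–48 h after plating. Substrate 1 μM in serum-free MFE, 37±1°C. Cells and substrate solution preincubated apart 5 min, then combined (± ammonium chloride 50 mM, nigericin 10 μM plus monensin 20 μM, or co-drug). Stopped with ice-cold PBS, washed, lysed in acetonitrile with internal standard, quantified by LC-MS/MS.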

[4] = Drug uptake in lysosomes of human Fa2N-4 cells assessed as cellular partitioning measured per 10^6 cells at 1 uM after 5 mins by LC-MS analysis in presence of ammonium chloride; format: ADME, cell-based, Lysosome; settings: fa2n-4, 5 min; outline: as §1
[5] = Drug uptake in lysosomes of human Fa2N-4 cells assessed as cellular partitioning at 1 uM preincubated with chloroquine followed by compound treatment measured after 5 mins by LC-MS analysis; format: ADME, cell-based, Lysosome; settings: fa2n-4, 5 min
Outline: (§2)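 Inhibitor is ammonium chloride 50 mM or chloroquine 200 μM. Three orders of addition: added together with substrate; added 5 min before substrate and left in; or added 5 min before substrate, then cells washed before substrate. Stopped with ice-cold PBS, acetonitrile lysis with internal standard, LC-MS/MS.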

[6] = Drug uptake in lysosomes of human Fa2N-4 cells assessed as cellular partitioning at 1 uM up to 10 mins by LC-MS analysis; format: ADME, cell-based, Lysosome; settings: fa2n-4, 10 min; outline: as §1
[7] = Drug uptake in lysosomes of human Fa2N-4 cells assessed as cellular partitioning at 1 uM measured at 10 mins by LC-MS analysis in presence of ammonium chloride; format: ADME, cell-based, Lysosome; settings: fa2n-4, 10 min; outline: as §1
[8] = Drug uptake in lysosomes of human Fa2N-4 cells assessed as cellular partitioning at 1 uM co-incubated with ammonium chloride for 5 mins by LC-MS analysis; format: ADME, cell-based, Lysosome; settings: fa2n-4, 5 min; outline: as §1
[9] = Drug uptake in lysosomes of human Fa2N-4 cells assessed as cellular partitioning at 1 uM co-incubated with chloroquine for 5 mins by LC-MS analysis; format: ADME, cell-based, Lysosome; settings: fa2n-4, 5 min; outline: as §2
[10] = Drug uptake in lysosomes of human Fa2N-4 cells assessed as cellular partitioning at 1 uM preincubated with ammonium chloride followed by compound treatment measured after 5 mins by LC-MS analysis; format: ADME, cell-based, Lysosome; settings: fa2n-4, 5 min; outline: as §2
[11] = Drug uptake in lysosomes of human Fa2N-4 cells assessed as cellular partitioning at 1 uM preincubated with ammonium chloride for 5 mins followed by media washout and compound treatment measured after 5 mins by LC-MS analysis; format: ADME, cell-based, Lysosome; settings: fa2n-4, 5 min; outline: as §2
[12] = Drug uptake in lysosomes of human Fa2N-4 cells assessed as cellular partitioning at 1 uM preincubated with chloroquine for 5 mins followed by media washout and compound treatment measured after 5 mins by LC-MS analysis; format: ADME, cell-based, Lysosome; settings: fa2n-4, 5 min; outline: as §2
[13] = Drug uptake in lysosomes of human Fa2N-4 cells assessed as cellular partitioning at 1 uM after 5 mins by LC-MS analysis in presence of ammonium chloride; format: ADME, cell-based, Lysosome; settings: fa2n-4, 5 min; outline: as §1
[14] = Drug uptake in lysosomes of human Fa2N-4 cells assessed as cellular partitioning at 1 uM after 5 mins by LC-MS analysis in presence of nigericin and monensin; format: ADME, cell-based, Lysosome; settings: fa2n-4, 5 min; outline: as §1
[15] = Drug uptake in lysosomes of human Fa2N-4 cells assessed as cellular partitioning at 1 uM after 5 mins by LC-MS analysis in presence of ammonium chloride, nigericin and monensin; format: ADME, cell-based, Lysosome; settings: fa2n-4, 5 min; outline: as §1
[16] = Drug uptake in lysosomes of human Fa2N-4 cells assessed as cellular partitioning at 1 uM after 5 mins by LC-MS analysis in presence of astemizole; format: ADME, cell-based, Lysosome; settings: fa2n-4, 5 min; outline: as §1
[17] = Drug uptake in lysosomes of human Fa2N-4 cells assessed as cellular partitioning at 1 uM after 5 mins by LC-MS analysis in presence of dextromethorphan; format: ADME, cell-based, Lysosome; settings: fa2n-4, 5 min; outline: as §1
[18] = Drug uptake in lysosomes of human Fa2N-4 cells assessed as cellular partitioning at 1 uM after 5 mins by LC-MS analysis in presence of chloroquine; format: ADME, cell-based, Lysosome; settings: fa2n-4, 5 min; outline: as §2
[19] = Drug uptake in lysosomes of human Fa2N-4 cells assessed as cellular partitioning at 1 uM after 5 mins by LC-MS analysis in presence of imipramine; format: ADME, cell-based, Lysosome; settings: fa2n-4, 5 min; outline: as §1
[20] = Drug uptake in lysosomes of human Fa2N-4 cells assessed as cellular partitioning at 1 uM after 5 mins by LC-MS analysis in presence of diclofenac; format: ADME, cell-based, Lysosome; settings: fa2n-4, 5 min; outline: as §1
[21] = Drug uptake in lysosomes of human Fa2N-4 cells assessed as cellular partitioning at 1 uM after 5 mins by LC-MS analysis in presence of rifampin; format: ADME, cell-based, Lysosome; settings: fa2n-4, 5 min; outline: as §1
[22] = Drug uptake in lysosomes of human Fa2N-4 cells assessed as cellular partitioning at 1 uM after 5 mins by LC-MS analysis in presence of atorvastatin; format: ADME, cell-based, Lysosome; settings: fa2n-4, 5 min; outline: as §1

SMILES	IC50 [1] [µM]	further results
CC(=O)Nc1ccc(O)cc1 [ACETAMINOPHEN]	> 500	–
CCN(CC)Cc1cc(Nc2ccnc3cc(Cl)ccc23)ccc1O [AMODIAQUINE]	> 500	inhibition at 0.5 h, 500 µM [2]: > 25%
COc1ccc(CCN2CCC(Nc3nc4ccccc4n3Cc3ccc(F)cc3)CC2)cc1 [ASTEMIZOLE]	110	–
CC(C)c1c(C(=O)Nc2ccccc2)c(-c2ccccc2)c(-c2ccc(F)cc2)n1CC[C@@H](O)C[C@@H](O)CC(=O)O [ATORVASTATIN]	> 500	Drug uptake [3]: < 11 pmol; Drug uptake [4]: 34 pmol
O=C(O)COCCN1CCN(C(c2ccccc2)c2ccc(Cl)cc2)CC1 (stereo not given) [CETIRIZINE]	> 500	–
CCN(CC)CCCC(C)Nc1ccnc2cc(Cl)ccc12 (stereo not given) [CHLOROQUINE]	220	–
CNCCCN1c2ccccc2CCc2ccccc21 [DESIPRAMINE]	220	–
COc1ccc2c(c1)[C@]13CCCC[C@@H]1[C@H](C2)N(C)CC3 [DEXTROMETHORPHAN]	> 500	inhibition at 0.5 h, 500 µM [2]: > 25%
O=C(O)Cc1ccccc1Nc1c(Cl)cccc1Cl [DICLOFENAC]	> 500	–
C#Cc1cccc(Nc2ncnc3cc(OCCOC)c(OCCOC)cc23)c1 [ERLOTINIB]	> 500	–
OC(Cn1cncn1)(Cn1cncn1)c1ccc(F)cc1F [FLUCONAZOLE]	> 500	–
CNCCC(Oc1ccc(C(F)(F)F)cc1)c1ccccc1 (stereo not given) [FLUOXETINE]	150	–
CC(C)n1c(/C=C/C(O)CC(O)CC(=O)O)c(-c2ccc(F)cc2)c2ccccc21 (stereo not given) [FLUVASTATIN]	> 500	–
CC(C)Cc1ccc(C(C)C(=O)O)cc1 (stereo not given) [IBUPROFEN]	> 500	–
CN(C)CCCN1c2ccccc2CCc2ccccc21 [IMIPRAMINE]	260	–
CC(C(=O)O)c1cccc(C(=O)c2ccccc2)c1 (stereo not given) [KETOPROFEN]	> 500	–
O=C(c1ccccc1)c1ccc2n1CCC2C(=O)O (stereo not given) [KETOROLAC]	> 500	–
CC(CCc1ccccc1)NCC(O)c1ccc(O)c(C(N)=O)c1 (stereo not given) [LABETALOL]	> 500	inhibition at 0.5 h, 500 µM [2]: > 25%
CS(=O)(=O)CCNCc1ccc(-c2ccc3ncnc(Nc4ccc(OCc5cccc(F)c5)c(Cl)c4)c3c2)o1 [LAPATINIB]	380	–
COC(=O)C1=C(C)NC(C)=C(C(=O)OC)C1c1ccccc1[N+](=O)[O-] [NIFEDIPINE]	> 500	–
Fc1ccc([C@@H]2CCNC[C@H]2COc2ccc3c(c2)OCO3)cc1 [PAROXETINE]	130	–
CC[C@H](C)C(=O)O[C@H]1C[C@H](O)C=C2C=C[C@H](C)[C@H](CC[C@@H](O)C[C@@H](O)CC(=O)O)[C@H]21 [PRAVASTATIN]	> 500	–
CC(C)NCC(O)COc1cccc2ccccc12 (stereo not given) [PROPRANOLOL]	–	Drug uptake [5]: Not Active; Drug uptake [3]: 189 pmol; Drug uptake [4]: Not Active; Drug uptake [6]: Not Active; Drug uptake [7]: Not Active; Drug uptake [8]: Not Active; Drug uptake [9]: Not Active; Drug uptake [10]: Not Active; Drug uptake [11]: Active; Drug uptake [12]: Not Active; Drug uptake [13]: Not Active; Drug uptake [14]: Not Active; Drug uptake [15]: Not Active; Drug uptake [16]: Not Active; Drug uptake [17]: Not Active; Drug uptake [18]: Not Active; Drug uptake [19]: Not Active; Drug uptake [20]: Active; Drug uptake [21]: Active; Drug uptake [22]: Active
CCN1CCC[C@H]1CNC(=O)c1c(O)c(Cl)cc(Cl)c1OC [RACLOPRIDE]	> 500	–
CC(C)c1nc(N(C)S(C)(=O)=O)nc(-c2ccc(F)cc2)c1/C=C/[C@@H](O)C[C@@H](O)CC(=O)O [ROSUVASTATIN]	> 500	–
CN1C(C(=O)Nc2ccccn2)=C(O)c2sccc2S1(=O)=O [TENOXICAM]	> 500	–
